Common to all, as to format: functional
Experiment [1] has as its system Pseudomonas aeruginosa. As to the kind of experiment: Minimum Potentiation Concentration of EPI required to achieve an 8-fold reduction in antibiotic MIC of AZT against MexAB-OprM pump system in Pseudomonas aeruginosa without horse serum. In a few lines: (§1)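 Broth microdilution in Mueller–Hinton broth, P. aeruginosa PAM1723, starting inoculum 10^6 CFU/mL, 18 h at 37 °C; run with and without 10% horse serum. Aztreonam MIC read by visual growth; MPC8 taken as lowest inhibitor concentration giving 8-fold reduction of aztreonam MIC.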

Experiment [2] deals with Pseudomonas aeruginosa. As to the kind of experiment: Minimum Potentiation Concentration of EPI required to achieve an 8-fold reduction in antibiotic MIC of AZT against MexAB-OprM pump system in Pseudomonas aeruginosa with 10% horse serum. In a few lines: as §1
Experiment [3] can be described thus: Ratio of potentiation of aztreonam (AZT) with 10% horse serum to without serum. The procedure, abridged: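 Ratio of aztreonam MPC8 with 10% horse serum to MPC8 without serum, both from Mueller–Hinton broth microdilution against PAM1723 (10^6 CFU/mL, 18 h, 37 °C, visual growth read-out).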
The subject of experiment [4] is Pseudomonas aeruginosa. As to the kind of experiment: Minimum Potentiation Concentration of EPI required to achieve an 8-fold reduction in antibiotic MIC of levofloxacin against MexABOprMover-expressing strain of Pseudomonas aeruginosa. The procedure, abridged:
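P. aeruginosa PAM1723 in Mueller–Hinton broth, broth microdilution per NCCLS M7-A4, starting inoculum 10^6 CFU/mL, inhibitor titrated with levofloxacin; 18 h at 37 °C. Levofloxacin MIC read at 70% growth inhibition by OD 595 nm. Value is the inhibitor concentration giving an 8-fold drop in levofloxacin MIC, measured without serum.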

This note sets out measurements from ChEMBL document CHEMBL1136457, “MexAB-OprM-specific efflux pump inhibitors in Pseudomonas aeruginosa. Part 1: discovery and early strategies for lead optimization” (2003).

Where only a bound is given, the exact number is not on record here.

Turning to `CCC(C)(C(N)=O)c1csc(/C=C/c2cccc(NC(=O)Cc3ccccc3C(=O)O)c2)n1` (configuration not stated), the figures for the MPC8 in the experiment on Pseudomonas aeruginosa [1], in the experiment on Pseudomonas aeruginosa [2] and in the experiment with Pseudomonas aeruginosa [4] were 20 µg/mL, 40 µg/mL and 80 µg/mL, respectively. The Ratio in experiment [3] turned out to be 2.
On to `CC(C)c1csc(COc2ccnc(NC(=O)Cc3ccccc3C(=O)O)c2)n1`, for which the values for the MPC8 with Pseudomonas aeruginosa [1] and in the experiment with Pseudomonas aeruginosa [2] were 2.5 µg/mL and 5 µg/mL, respectively. Moreover, the Ratio in experiment [3] amounted to 2.
For `CC(C)c1csc(/C=C/c2cccc(NC(=O)Cc3ccccc3C(=O)O)c2)n1` the same measures were “<=0.63 ug ml-1”, 10 µg/mL and greater than 16.
The like results for `O=C(Cc1ccccc1C(=O)O)Nc1cccc(/C=C/c2nc(C(F)(F)C(F)(F)F)cs2)c1` were, in that order, 2.5 µg/mL, 80 µg/mL and 32.
In the case of `CC(C)(C)c1csc(/C=C/c2cccc(NC(=O)Cc3ccccc3C(=O)O)c2)n1`, the MPC8 result was “<=0.63 ug ml-1” with Pseudomonas aeruginosa [1], 20 µg/mL in the experiment with Pseudomonas aeruginosa [2] and 0.63 µg/mL in the experiment with Pseudomonas aeruginosa [4]. Besides, the Ratio in experiment [3] was greater than 32.
For the compound `O=C(Cc1ccccc1C(=O)O)Nc1cccc(/C=C/c2nc(-c3ccccc3)cs2)c1`, the MPC8 in the experiment with Pseudomonas aeruginosa [1] is 1.25 µg/mL; with Pseudomonas aeruginosa [2], 40 µg/mL. Besides, the Ratio in experiment [3] is 32.
As to `CC(C)c1csc(/C=C/c2cccc(NC(=O)Cc3ccccc3C(=O)O)n2)n1`, the values for the MPC8 with Pseudomonas aeruginosa [1], in the experiment with Pseudomonas aeruginosa [2] and in the experiment with Pseudomonas aeruginosa [4] were 20 µg/mL, 80 µg/mL and greater than 80 µg/mL, respectively. Also, the Ratio in experiment [3] was determined as 4.
Take `CC(C)c1csc(/C=C/c2ccnc(NC(=O)Cc3ccccc3C(=O)O)c2)n1`: the MPC8 in the experiment with Pseudomonas aeruginosa [1] is greater than 10 µg/mL; with Pseudomonas aeruginosa [2], 10 µg/mL; in the experiment with Pseudomonas aeruginosa [4], 0.31 µg/mL.
As for `CC(C)c1csc(CCc2ccnc(NC(=O)Cc3ccccc3C(=O)O)c2)n1`, the MPC8 in the experiment with Pseudomonas aeruginosa [1] worked out at 5 µg/mL; in the experiment with Pseudomonas aeruginosa [2], 10 µg/mL; in the experiment on Pseudomonas aeruginosa [4], 2.5 µg/mL. The Ratio in experiment [3] was 2.
Regarding `CC(C)c1csc(/C=C/c2cccc(NC(=O)[C@H]3OC(C)(C)O[C@@H]3C(=O)O)c2)n1`, the MPC8 in the experiment with Pseudomonas aeruginosa [1] was found to be 5 µg/mL; in the experiment with Pseudomonas aeruginosa [2] it was 20 µg/mL. Further, the Ratio in experiment [3] was 4.
The like results for `CC(C)c1csc(/C=C/c2cccc(NC(=O)[C@@H]3OC(C)(C)O[C@H]3C(=O)O)c2)n1` were, in that order, 20 µg/mL, 40 µg/mL and 2.
For `CC(C)c1csc(/C=C/c2cncc(NC(=O)Cc3ccccc3C(=O)O)c2)n1`, the MPC8 is 5 µg/mL with Pseudomonas aeruginosa [1], 10 µg/mL in the experiment on Pseudomonas aeruginosa [2] and 2.5 µg/mL with Pseudomonas aeruginosa [4]. The Ratio in experiment [3] amounted to 2.
As for `CC(C)c1csc(/C=C/c2cccc(NC(=O)C(O)c3ccccc3C(=O)O)c2)n1` (configuration not stated), the MPC8 was found to be 2.5 µg/mL in the experiment with Pseudomonas aeruginosa [1] and 40 µg/mL in the experiment with Pseudomonas aeruginosa [2]. In addition, the Ratio in experiment [3] was found to be 16.
On to `COC(C(=O)Nc1cccc(/C=C/c2nc(C(C)C)cs2)c1)c1ccccc1C(=O)O` (configuration not stated), for which the MPC8 was 20 µg/mL with Pseudomonas aeruginosa [1], 160 µg/mL in the experiment with Pseudomonas aeruginosa [2] and 10 µg/mL with Pseudomonas aeruginosa [4]. Moreover, the Ratio in experiment [3] turned out to be 8.
For `CC(C)(C)c1csc(/C=C/c2cccc(NC(=O)Cc3ncccc3C(=O)O)c2)n1` the same measures were 2.5 µg/mL, 20 µg/mL, 1.25 µg/mL and 8.
